What is called viability is a read-out of living cells in per cent, often relative to untreated cells. In general, inhibition refers to the drop in the measured response relative to a control, in per cent.

The text below walks through data of PubChem BioAssay.

Calls of active or inactive are those of the source. Cut-off read from the data, not from the text of the source, unless noted: active = inhibition above about 30%; inactive = the rest.

Assay [1] can be described thus: HUVEC growth inhibition – cell-based, human, primary screen (AID 575;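 active = viability at or below 30% in both replicate assays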;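 note: 100% = median of untreated cell wells with 0.1% DMSO on each plate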). As to conditions: HUVEC proliferation, CellTiter-Glo luminescence, 72 h; at 10 µM; stronger effect = lower value. The essentials:
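Assay system: primary human umbilical vein endothelial cells / Buffer or medium: endothelial basal medium with 2% FBS plus growth supplements / Compound dosing: one dose, 10 µM final, 0.1% DMSO / Timing: 72 h treatment at 37 °C / Signal: CTG luminescence / Benchmarks: 32 DMSO-only cell-control wells (high), 32 MePR drug-control wells (low) per plate / Plate: collagen-coated 384-well format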
For orientation: In ATP-based viability assays light output follows the ATP content of the culture.

Assay [2] in a line: growth inhibitors of H69AR lung tumor, primary screen, human, duplicate replicates (AID 580;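 active = viability at or under a set limit in both replicates, limit being median viability minus 3 SD, cut at about 48% in these data, passing the limit was not always enough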;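 note: 100% = mean luminescence of untreated wells and 0% = no signal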). As to conditions: H69AR lung tumor cells viability, ATP luminescence, 72 h; at 10 µM; stronger effect = lower value.
Assay [3] in a line: reversal of MRP1-mediated doxorubicin resistance, pilot screen, H69AR cells, doxorubicin co-treatment (AID 601;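 active = viability loss from added drug above about 55%, and viability with drug at most 40%, in both replicates, limit read from the data, passing the limit was not always enough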). The conditions noted are these: CellTiter-Glo, 72 h, at 10 µM; for differential viability (reversal): stronger effect = higher value.
Assay [4] can be described thus: 384-well plate pilot, post-Golgi transport modulator project, inhibition of yeast transport mutant growth (AID 636; in the data active = inhibition above about 31%). The conditions noted are these: absorbance 615 nm, about 18 h, stronger effect = higher value.
Assay [5] can be described thus: growth suppression of yeast trafficking mutant, preliminary HTS, modulators of trafficking downstream of Golgi apparatus project, 1536-format plate, OD 615 nm (AID 637). The conditions noted are these: yeast transport mutant growth, absorbance 615 nm, 18 h; stronger effect = higher value.
The mark [6] stands for this setting: H69AR cells + 2 uM doxorubicin, measured here: viability with 2 uM doxorubicin, stronger effect = lower value.
The mark [7] stands for this setting: H69AR cells, compound alone cytotoxicity.

For `CN(c1cccc(NC(=O)COc2ccccc2)c1)S(C)(=O)=O`, the viability in assay [1] was 108% (inactive); in assay [2], 96% (inactive); in assay [3] (setting [6]), 99%; in assay [3] (setting [7]) it was 96%. Moreover, in assay [3] (H69AR cells + 2 uM doxorubicin), the differential viability (reversal) is -3.07% (inactive). In addition, the inhibition is 4.47% (inactive) in assay [4] and 0.32% (inactive) in assay [5].
In the case of `CCOC(=O)C1CCN(C(=O)c2c(-c3c(Cl)cccc3Cl)noc2C)CC1`, the viability in assay [1] is 95.8% (inactive); in assay [2] it was 84.8% (inactive); in assay [3] (setting [6]) it was 91.1%; in assay [3] (setting [7]) it was 84.8%. Moreover, the differential viability (reversal) in assay [3] (H69AR cells + 2 uM doxorubicin) was -6.21% (inactive). Besides, the inhibition is -2.73% (inactive) in assay [4] and -9.68% (inactive) in assay [5].
Consider `NC(=O)c1cc(-c2ccccc2)nc(Oc2ccccc2)n1`, for which the viability is 108% (inactive) in assay [1], 98.7% (inactive) in assay [2], 95% in assay [3] (setting [6]) and 98.7% in assay [3] (setting [7]). For the same compound, in assay [3] (H69AR cells + 2 uM doxorubicin), the differential viability (reversal) was 3.71% (inactive). For the same compound, the inhibition in assay [4] is -8% (inactive); in assay [5] it was -0.63% (inactive).
As for `Cc1ccc(CSc2nc3c(c(=O)[nH]2)C(c2ccncc2)C2=C(CCCC2=O)N3)cc1` (stereo not given), the viability in assay [1] was 72.5% (inactive); in assay [2], 97.9% (inactive); in assay [3] (setting [6]), 91.1%; in assay [3] (setting [7]), 97.9%. Besides, the differential viability (reversal) in assay [3] (H69AR cells + 2 uM doxorubicin) was 6.75% (inactive). The inhibition in assay [4] is -3.03% (inactive); in assay [5], 2.22% (inactive).
As for `Cc1cc(C(=O)Nc2cccc(O)c2)c(C)o1`, the viability in assay [1] was 87.1% (inactive); in assay [2], 90% (inactive); in assay [3] (setting [6]), 86.4%; in assay [3] (setting [7]), 90%. The differential viability (reversal) in assay [3] (H69AR cells + 2 uM doxorubicin) was 3.61% (inactive). Also, the inhibition in assay [4] is -4.55% (inactive); in assay [5] it was 3.17% (inactive).
For the compound `Cc1cc(C(F)(F)F)nc(SCC(=O)NC2=NC(=O)C(C)S2)n1` (stereo not given), the viability was 96% (inactive) in assay [1], 100% (inactive) in assay [2], 83.6% in assay [3] (setting [6]) and 100% in assay [3] (setting [7]). For the same compound, the differential viability (reversal) in assay [3] (H69AR cells + 2 uM doxorubicin) is 16.8% (inactive). The inhibition in assay [4] is -2.27% (inactive); in assay [5] it was -7.3% (inactive).
As for `CC(=O)Nc1ccc(S(=O)(=O)N2CCSC2c2ccccc2)cc1` (stereo not given), the viability in assay [1] was 99.6% (inactive); in assay [2], 91.5% (inactive); in assay [3] (setting [6]), 86.4%; in assay [3] (setting [7]), 91.5%. For the same compound, in assay [3] (H69AR cells + 2 uM doxorubicin), the differential viability (reversal) was 5.05% (inactive). The inhibition in assay [4] is -1.82% (inactive); in assay [5], 0.32% (inactive).
For `CCCCNC(=O)c1cc(-c2ccc(F)cc2)on1`, the viability is 74.1% (inactive) in assay [1], 81.2% (inactive) in assay [2], 59.2% in assay [3] (setting [6]) and 81.2% in assay [3] (setting [7]). In addition, the differential viability (reversal) in assay [3] (H69AR cells + 2 uM doxorubicin) is 21.9% (inactive). In addition, the results for the inhibition in assay [4] and in assay [5] were -2.5% (inactive) and -1.11% (inactive), respectively.
With `c1ccc(CCc2nn3c(Cn4cnc5ccccc54)nnc3s2)cc1`, the viability is 75.8% (inactive) in assay [1], 81.8% (inactive) in assay [2], 85.4% in assay [3] (setting [6]) and 81.8% in assay [3] (setting [7]). The differential viability (reversal) in assay [3] (H69AR cells + 2 uM doxorubicin) is -3.56% (inactive). Moreover, the inhibition in assay [4] was -1.18% (inactive); in assay [5], 11.4% (inactive).
In the case of `O=C(Nc1ccc(N2CCCC2=O)cc1)c1cccc(F)c1`, the viability in assay [1] is 109% (inactive); in assay [2] it was 99.9% (inactive); in assay [3] (setting [6]), 78.2%; in assay [3] (setting [7]), 99.9%. In addition, the differential viability (reversal) in assay [3] (H69AR cells + 2 uM doxorubicin) is 21.6% (inactive). Moreover, the figures for the inhibition in assay [4] and in assay [5] were -4.61% (inactive) and 0.95% (inactive), respectively.
`CCOC(=O)CC(C#N)c1cn(C)c2ccccc12` (stereo not given): the viability in assay [1] is 86.6% (inactive); in assay [2], 88% (inactive); in assay [3] (setting [6]) it was 92.2%; in assay [3] (setting [7]), 88%. Moreover, the differential viability (reversal) in assay [3] (H69AR cells + 2 uM doxorubicin) was -4.15% (inactive). Besides, the inhibition in assay [4] is -6.58% (inactive); in assay [5], -4.6% (inactive).
As for `CCOC(=O)CC(=O)c1cc(OC)c(OC)c(OC)c1`, the viability in assay [1] is 97.1% (inactive); in assay [2], 107% (inactive); in assay [3] (setting [6]), 95.6%; in assay [3] (setting [7]), 107%. In addition, the differential viability (reversal) in assay [3] (H69AR cells + 2 uM doxorubicin) is 11.3% (inactive). The inhibition is -0.53% (inactive) in assay [4] and -3.49% (inactive) in assay [5].
For the compound `CC(C(=O)N1c2ccc(F)cc2CCC1C)N1C(=O)c2ccccc2C1=O` (stereo not given), the viability is 114% (inactive) in assay [1], 91.3% (inactive) in assay [2], 79.8% in assay [3] (setting [6]) and 91.3% in assay [3] (setting [7]). In assay [3] (H69AR cells + 2 uM doxorubicin), the differential viability (reversal) was 11.5% (inactive). Also, the inhibition in assay [4] is -5.26% (inactive); in assay [5], 8.73% (inactive).
Regarding `O=C(Nc1nnc(C2CCCCC2)s1)c1cccs1`, the viability in assay [1] is 102% (inactive); in assay [2], 93.2% (inactive); in assay [3] (setting [6]) it was 82.9%; in assay [3] (setting [7]) it was 93.2%. The differential viability (reversal) in assay [3] (H69AR cells + 2 uM doxorubicin) is 10.4% (inactive). In addition, the inhibition was 0% (inactive) in assay [4] and -3.81% (inactive) in assay [5].
In the case of `CC(C)Cn1cc(C(=O)NCC2CCCO2)c2c3ccccc3n(C)c2c1=O` (stereo not given), the viability in assay [1] is 104% (inactive); in assay [2], 89.5% (inactive); in assay [3] (setting [6]), 87.8%; in assay [3] (setting [7]), 89.5%. Besides, in assay [3] (H69AR cells + 2 uM doxorubicin), the differential viability (reversal) is 1.72% (inactive). For the same compound, the inhibition in assay [4] was -2.08% (inactive); in assay [5], 1.59% (inactive).
As for `COc1cc2c(OC)cccc2cc1C(=O)O`, the viability is 95% (inactive) in assay [1], 88.2% (inactive) in assay [2], 85.7% in assay [3] (setting [6]) and 88.2% in assay [3] (setting [7]). The differential viability (reversal) in assay [3] (H69AR cells + 2 uM doxorubicin) was 2.57% (inactive). In addition, the inhibition in assay [4] was -1.32% (inactive); in assay [5] it was 12.1% (inactive).
Turning to `CC(C)c1nnc(NC(=O)CCC(=O)NCc2ccc3c(c2)OCO3)s1`, the viability in assay [1] was 103% (inactive); in assay [2], 97.7% (inactive); in assay [3] (setting [6]), 99.1%; in assay [3] (setting [7]), 97.7%. The differential viability (reversal) in assay [3] (H69AR cells + 2 uM doxorubicin) was -1.39% (inactive). The inhibition in assay [4] is -5.2% (inactive); in assay [5], 2.86% (inactive).
Regarding `Nc1nc(NC(=O)c2cccs2)nn1-c1ccccc1`, the viability was 101% (inactive) in assay [1], 94% (inactive) in assay [2], 86.7% in assay [3] (setting [6]) and 94% in assay [3] (setting [7]). The differential viability (reversal) in assay [3] (H69AR cells + 2 uM doxorubicin) is 7.31% (inactive). The inhibition in assay [4] is -6.45% (inactive); in assay [5], -4.29% (inactive).
Consider `COC(=O)Cc1[nH]nc2c1C(C1C=CCCC1)C(C#N)=C(N)O2` (stereo not given), for which the viability was 49.3% (inactive) in assay [1], 95.8% (inactive) in assay [2], 88.2% in assay [3] (setting [6]) and 95.8% in assay [3] (setting [7]). Moreover, the differential viability (reversal) in assay [3] (H69AR cells + 2 uM doxorubicin) is 7.65% (inactive). The inhibition in assay [4] is -4.21% (inactive); in assay [5], 3.33% (inactive).
As to `O=C(CNC(=O)c1cccs1)NCCN1CCN(c2ccccc2F)CC1`, the viability in assay [1] was 101% (inactive); in assay [2], 89.3% (inactive); in assay [3] (setting [6]), 77.2%; in assay [3] (setting [7]), 89.3%. In addition, the differential viability (reversal) in assay [3] (H69AR cells + 2 uM doxorubicin) is 12.1% (inactive). The inhibition in assay [4] was -3.95% (inactive); in assay [5], 2.54% (inactive).
